Drawing on ChEMBL document CHEMBL3259614, “Design, synthesis, and structure-activity relationship studies of novel fused heterocycles-linked triazoles with good activity and water solubility” (J Med Chem, 2014), this text covers MIC for seven compounds.

In brackets after ≈: the same amount, converted by molar mass.

One assay concerns Candida parapsilosis. Nature of the assay: Antimicrobial activity against Candida parapsilosis 22019 after 24 hrs by serial dilution method. It counts as functional. The following applies: Lodderomyces parapsilosis, 22019, 24 h. An outline of the steps: (§1)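 Broth serial dilution MIC in 96-well plates following NCCLS/CLSI methods. Compounds were dissolved in DMSO and serially diluted in growth medium, with incubation at 35 °C. […] C. parapsilosis 22019 served as the quality-control strain in each assay.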
The compound `C[C@@H](N1CCn2nc(-c3ccc(C(F)(F)F)cc3)nc2C1)[C@](O)(Cn1cncn1)c1ccc(F)cc1F` registered an MIC of 0.5 µg/mL (≈ 0.963 µM).

On to `C[C@@H](N1CCn2nc(-c3ccc(F)cc3F)nc2C1)[C@](O)(Cn1cncn1)c1ccc(F)cc1F`, for which 0.25 µg/mL (≈ 0.513 µM) was the least that counted as inhibitory (MIC).

Compound `CC(C)c1cccc(-c2nc3n(n2)CCN([C@H](C)[C@](O)(Cn2cncn2)c2ccc(F)cc2F)C3)c1` registered an MIC of 4 µg/mL (≈ 8.1 µM).

As to `Cc1ccc(-c2nc3n(n2)CCN([C@H](C)[C@](O)(Cn2cncn2)c2ccc(F)cc2F)C3)cc1`, the MIC came out at 0.125 µg/mL (≈ 0.269 µM).

`COc1ccc(-c2nc3n(n2)CCN([C@H](C)[C@](O)(Cn2cncn2)c2ccc(F)cc2F)C3)cc1` yielded an MIC of 0.25 µg/mL (≈ 0.519 µM).

Take `C[C@@H](N1CCn2nc(-c3cccc(F)c3)nc2C1)[C@](O)(Cn1cncn1)c1ccc(F)cc1F`: the MIC is 0.5 µg/mL (≈ 1.07 µM).

In the case of `C[C@@H](N1CCn2nc(-c3cccc(C#N)c3)nc2C1)[C@](O)(Cn1cncn1)c1ccc(F)cc1F`, it took 0.125 µg/mL (≈ 0.262 µM) to inhibit growth (MIC).

For another assay, the system named is Aspergillus fumigatus. Put plainly: Antimicrobial activity against Aspergillus fumigatus 7544 after 48 hrs by serial dilution method. In kind it is functional. As to conditions: Aspergillus fumigatus, 7544, 48 h. The method in brief: as §1
In the case of `C[C@@H](N1CCn2nc(-c3ccc(C(F)(F)F)cc3)nc2C1)[C@](O)(Cn1cncn1)c1ccc(F)cc1F`, the MIC is 16 µg/mL (≈ 30.8 µM).

Turning to `C[C@@H](N1CCn2nc(-c3ccc(F)cc3F)nc2C1)[C@](O)(Cn1cncn1)c1ccc(F)cc1F`, the minimum inhibitory concentration (MIC) was over 64 µg/mL.

Compound `CC(C)c1cccc(-c2nc3n(n2)CCN([C@H](C)[C@](O)(Cn2cncn2)c2ccc(F)cc2F)C3)c1` yielded an MIC of 16 µg/mL (≈ 32.4 µM).

For the compound `Cc1ccc(-c2nc3n(n2)CCN([C@H](C)[C@](O)(Cn2cncn2)c2ccc(F)cc2F)C3)cc1`, the MIC stood at 32 µg/mL (≈ 68.7 µM).

Take `COc1ccc(-c2nc3n(n2)CCN([C@H](C)[C@](O)(Cn2cncn2)c2ccc(F)cc2F)C3)cc1`: the minimum inhibitory concentration (MIC) is 32 µg/mL (≈ 66.5 µM).

`C[C@@H](N1CCn2nc(-c3cccc(F)c3)nc2C1)[C@](O)(Cn1cncn1)c1ccc(F)cc1F`: the MIC is 16 µg/mL (≈ 34.1 µM).

As to `C[C@@H](N1CCn2nc(-c3cccc(C#N)c3)nc2C1)[C@](O)(Cn1cncn1)c1ccc(F)cc1F`, the MIC was 16 µg/mL (≈ 33.6 µM).

In another assay the test system is Cryptococcus neoformans. Put plainly: Antimicrobial activity against Cryptococcus neoformans 32609 after 72 hrs by serial dilution method. It counts as functional. The following applies: Cryptococcus neoformans, 32609, 72 h. The method in brief:
as §1
Turning to `C[C@@H](N1CCn2nc(-c3ccc(C(F)(F)F)cc3)nc2C1)[C@](O)(Cn1cncn1)c1ccc(F)cc1F`, the MIC was found to be 1 µg/mL (≈ 1.93 µM).

With `C[C@@H](N1CCn2nc(-c3ccc(F)cc3F)nc2C1)[C@](O)(Cn1cncn1)c1ccc(F)cc1F`, the MIC amounted to 0.5 µg/mL (≈ 1.03 µM).

Regarding `CC(C)c1cccc(-c2nc3n(n2)CCN([C@H](C)[C@](O)(Cn2cncn2)c2ccc(F)cc2F)C3)c1`, the MIC turned out to be 8 µg/mL (≈ 16.2 µM).

The compound `Cc1ccc(-c2nc3n(n2)CCN([C@H](C)[C@](O)(Cn2cncn2)c2ccc(F)cc2F)C3)cc1` showed an MIC of 0.125 µg/mL (≈ 0.269 µM).

In turn, `COc1ccc(-c2nc3n(n2)CCN([C@H](C)[C@](O)(Cn2cncn2)c2ccc(F)cc2F)C3)cc1` registered a minimal inhibitory concentration (MIC) of 0.125 µg/mL (≈ 0.26 µM).

In turn, `C[C@@H](N1CCn2nc(-c3cccc(F)c3)nc2C1)[C@](O)(Cn1cncn1)c1ccc(F)cc1F` had an MIC of 0.5 µg/mL (≈ 1.07 µM).

As to `C[C@@H](N1CCn2nc(-c3cccc(C#N)c3)nc2C1)[C@](O)(Cn1cncn1)c1ccc(F)cc1F`, 0.5 µg/mL (≈ 1.05 µM) was the least that counted as inhibitory (MIC).

Another assay concerns Candida albicans. Put plainly: Antimicrobial activity against Candida albicans SC5314 after 24 hrs by serial dilution method. In kind it is functional. As to conditions: SC5314, 24 h. The method in brief:
as §1
`C[C@@H](N1CCn2nc(-c3ccc(C(F)(F)F)cc3)nc2C1)[C@](O)(Cn1cncn1)c1ccc(F)cc1F` came in with an MIC of 0.25 µg/mL (≈ 0.481 µM).

Compound `C[C@@H](N1CCn2nc(-c3ccc(F)cc3F)nc2C1)[C@](O)(Cn1cncn1)c1ccc(F)cc1F` displayed an MIC of 0.125 µg/mL (≈ 0.256 µM).

Turning to `CC(C)c1cccc(-c2nc3n(n2)CCN([C@H](C)[C@](O)(Cn2cncn2)c2ccc(F)cc2F)C3)c1`, the lowest concentration to inhibit growth (MIC) was 0.25 µg/mL (≈ 0.507 µM).

The compound `Cc1ccc(-c2nc3n(n2)CCN([C@H](C)[C@](O)(Cn2cncn2)c2ccc(F)cc2F)C3)cc1` gave an MIC of 0.0625 µg/mL (≈ 0.134 µM).

Compound `COc1ccc(-c2nc3n(n2)CCN([C@H](C)[C@](O)(Cn2cncn2)c2ccc(F)cc2F)C3)cc1` returned a minimal inhibitory concentration (MIC) of 0.0625 µg/mL (≈ 0.13 µM).

Turning to `C[C@@H](N1CCn2nc(-c3cccc(F)c3)nc2C1)[C@](O)(Cn1cncn1)c1ccc(F)cc1F`, the MIC was 0.125 µg/mL (≈ 0.266 µM).

Take `C[C@@H](N1CCn2nc(-c3cccc(C#N)c3)nc2C1)[C@](O)(Cn1cncn1)c1ccc(F)cc1F`: the MIC was found to be 0.125 µg/mL (≈ 0.262 µM).

The test system of another assay is Candida albicans. Nature of the assay: Antimicrobial activity against Candida albicans Y0109 after 24 hrs by serial dilution method. It counts as functional. The following applies: Y0109, 24 h. An outline of the steps:
as §1
As for `C[C@@H](N1CCn2nc(-c3ccc(C(F)(F)F)cc3)nc2C1)[C@](O)(Cn1cncn1)c1ccc(F)cc1F`, the MIC came to 0.5 µg/mL (≈ 0.963 µM).

Compound `C[C@@H](N1CCn2nc(-c3ccc(F)cc3F)nc2C1)[C@](O)(Cn1cncn1)c1ccc(F)cc1F` registered a minimal inhibitory concentration (MIC) of 0.125 µg/mL (≈ 0.256 µM).

In turn, `CC(C)c1cccc(-c2nc3n(n2)CCN([C@H](C)[C@](O)(Cn2cncn2)c2ccc(F)cc2F)C3)c1` displayed an MIC of 4 µg/mL (≈ 8.1 µM).

`Cc1ccc(-c2nc3n(n2)CCN([C@H](C)[C@](O)(Cn2cncn2)c2ccc(F)cc2F)C3)cc1` had an MIC of 0.125 µg/mL (≈ 0.269 µM).

Regarding `COc1ccc(-c2nc3n(n2)CCN([C@H](C)[C@](O)(Cn2cncn2)c2ccc(F)cc2F)C3)cc1`, the MIC was determined as 0.125 µg/mL (≈ 0.26 µM).

The compound `C[C@@H](N1CCn2nc(-c3cccc(F)c3)nc2C1)[C@](O)(Cn1cncn1)c1ccc(F)cc1F` returned a minimum inhibitory concentration (MIC) of 0.125 µg/mL (≈ 0.266 µM).

The compound `C[C@@H](N1CCn2nc(-c3cccc(C#N)c3)nc2C1)[C@](O)(Cn1cncn1)c1ccc(F)cc1F` had an MIC of 0.125 µg/mL (≈ 0.262 µM).

Another assay deals with Nakaseomyces glabratus. Put plainly: Antimicrobial activity against Candida glabrata 537 after 24 hrs by serial dilution method. In kind it is functional. As to conditions: Nakaseomyces glabratus, 537, 24 h. The method in brief: as §1
`C[C@@H](N1CCn2nc(-c3ccc(C(F)(F)F)cc3)nc2C1)[C@](O)(Cn1cncn1)c1ccc(F)cc1F` had an MIC of 0.125 µg/mL (≈ 0.241 µM).

`C[C@@H](N1CCn2nc(-c3ccc(F)cc3F)nc2C1)[C@](O)(Cn1cncn1)c1ccc(F)cc1F` had an MIC of 0.5 µg/mL (≈ 1.03 µM).

Take `CC(C)c1cccc(-c2nc3n(n2)CCN([C@H](C)[C@](O)(Cn2cncn2)c2ccc(F)cc2F)C3)c1`: the minimum inhibitory concentration (MIC) was determined as 4 µg/mL (≈ 8.1 µM).

`Cc1ccc(-c2nc3n(n2)CCN([C@H](C)[C@](O)(Cn2cncn2)c2ccc(F)cc2F)C3)cc1` had a minimum inhibitory concentration (MIC) of 0.125 µg/mL (≈ 0.269 µM).

Turning to `COc1ccc(-c2nc3n(n2)CCN([C@H](C)[C@](O)(Cn2cncn2)c2ccc(F)cc2F)C3)cc1`, the MIC stood at 0.125 µg/mL (≈ 0.26 µM).

With `C[C@@H](N1CCn2nc(-c3cccc(F)c3)nc2C1)[C@](O)(Cn1cncn1)c1ccc(F)cc1F`, the lowest concentration to inhibit growth (MIC) was 0.25 µg/mL (≈ 0.533 µM).

The compound `C[C@@H](N1CCn2nc(-c3cccc(C#N)c3)nc2C1)[C@](O)(Cn1cncn1)c1ccc(F)cc1F` showed an MIC of 0.5 µg/mL (≈ 1.05 µM).
